The text below walks through data of ChEMBL document CHEMBL4020742, “Design and optimization of purine derivatives as in vivo active PDE10A inhibitors” (Bioorg Med Chem, 2017).

As usually defined, the IC50 is the concentration that gives 50% inhibition. Usually half-life stands for the time needed for the level to fall by half in the phase considered. A higher half-life goes with slow decline.

Data set [1] concerns the target T1, cAMP and cAMP-inhibited cGMP 3',5'-cyclic phosphodiesterase 10A (Homo sapiens, UniProt Q9Y233). In words: Inhibition of recombinant human N-terminal GST-tagged PDE10A1 (2 to 789 residues) expressed in baculovirus infected Sf9 cells at 5 uM using fluorescein-labeled cAMP as substrate preincubated for 15 mins followed by substrate addition measured after 30 mins by IMAP fluorescence polarization assay relative to control. The procedure, abridged: (§1)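 Recombinant PDE4A1A, PDE2A1 or PDE10A1 was incubated with compound (1% DMSO, duplicate) for 15 min at RT. Fluorescein-cAMP was then added for 30 min at RT, and the reaction was stopped with IMAP binding reagent (1 h, dark). FP was read at Ex485/Em535. Inhibition was set against no-enzyme and DMSO controls. IC50 came from a four-parameter logistic fit; values are the mean of at least two measurements.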

The target of data set [2] is T1, cAMP and cAMP-inhibited cGMP 3',5'-cyclic phosphodiesterase 10A. Kind of data set: Inhibition of recombinant human N-terminal GST-tagged PDE10A1 (2 to 789 residues) expressed in baculovirus infected Sf9 cells using fluorescein-labeled cAMP as substrate preincubated for 15 mins followed by substrate addition measured after 30 mins by IMAP fluorescence polarization assay. The method in brief: as §1
Background: In fluorescence polarisation assays a small probe gives low polarisation when free and higher when bound to something large.

The nature of data set [3]: Half life in human liver microsomes at 1 uM preincubated for 5 mins followed by NADPH addition measured up to 30 mins by LC-MS/MS analysis. In kind it is ADME, microsome. The procedure, abridged:
(§2)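 Liver microsomes (0.5 mg/mL) plus 1 µM compound were preincubated 5 min at 37 °C in 0.1 M phosphate buffer pH 7.4 containing EDTA and MgCl₂. NADPH started the reaction. Samples at 0, 5, 10 and 30 min were quenched with cold acetonitrile containing tinidazole internal standard and centrifuged. Parent remaining was quantified by LC/MS/MS.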

The nature of data set [4]: Half life in mouse liver microsomes at 1 uM preincubated for 5 mins followed by NADPH addition measured up to 30 mins by LC-MS/MS analysis. In kind it is ADME, microsome. The procedure, abridged:
as §2
On the technique in general: Microsomes from liver hold many membrane-bound enzymes, among them those of drug oxidation.

For data set [5], the target named is T2, CYP3A4 (Homo sapiens, UniProt P08684). In words: (§3) Inhibition of CYP3A4 in human microsomes at 10 uM using midazolam as substrate preincubated for 5 mins followed by NADPH addition measured 20 mins relative to control. In kind it is ADME. Particulars: human microsomes, probe midazolam, read-out: TDI. The procedure, abridged:
(§4)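 Pooled human microsomes (0.2 mg/mL) in 100 mM phosphate pH 7.4 with a probe cocktail: midazolam 10 µM, dextromethorphan 10 µM, diclofenac 20 µM, phenacetin 100 µM, mephenytoin 100 µM. Test compound was 10 µM; organic solvent was under 1%. After 5 min preincubation at 37 °C, 1 mmol/L NADPH was added and the reaction ran 20 min, keeping substrate conversion below 20%. Metabolite formation was expressed relative to PBS control.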

The target in data set [6] is T2, CYP3A4. Kind of data set: (§5) Time-dependent inhibition of CYP3A4 in human microsomes at 10 uM using midazolam as substrate preincubated for 5 mins followed by NADPH addition measured 20 mins relative to control. Particulars: human microsomes, probe midazolam, read-out: TDI. In kind it is ADME.
In data set [7] the target is T3, Cytochrome P450 2D6 (Homo sapiens, UniProt P10635). Kind of data set: (§6) Inhibition of CYP2D6 in human microsomes at 10 uM using dextromethorphan as substrate preincubated for 5 mins followed by NADPH addition measured 20 mins relative to control. In kind it is ADME. Particulars: microsomes, 20 min, 10 µM. The procedure, abridged: as §4
T3 sequence (P10635 whole entry): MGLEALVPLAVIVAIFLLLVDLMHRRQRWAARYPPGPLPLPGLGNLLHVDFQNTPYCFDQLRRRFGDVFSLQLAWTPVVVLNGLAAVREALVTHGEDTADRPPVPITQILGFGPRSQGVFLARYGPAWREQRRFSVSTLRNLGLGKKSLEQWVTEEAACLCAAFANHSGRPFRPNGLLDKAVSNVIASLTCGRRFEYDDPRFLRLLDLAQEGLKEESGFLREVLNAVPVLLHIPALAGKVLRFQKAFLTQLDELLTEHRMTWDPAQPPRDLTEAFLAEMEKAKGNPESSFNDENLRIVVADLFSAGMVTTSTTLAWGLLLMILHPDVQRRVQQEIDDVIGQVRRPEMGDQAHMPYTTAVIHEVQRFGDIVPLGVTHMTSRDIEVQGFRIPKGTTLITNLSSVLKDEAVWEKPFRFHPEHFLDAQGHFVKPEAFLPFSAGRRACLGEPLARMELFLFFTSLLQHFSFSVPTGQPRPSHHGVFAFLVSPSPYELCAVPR
The target in data set [8] is T4, CYP2D6 (Homo sapiens, UniProt P10635). Kind of data set: (§7) […] of CYP2D6 in human microsomes at 10 uM using dextromethorphan as substrate preincubated for 5 mins followed by NADPH addition measured 20 mins relative to control. In kind it is ADME. Particulars: human microsomes, probe dextromethorphan, read-out: TDI.
T4 sequence (P10635 whole entry): as above
Data set [9] has as its target T5, Cytochrome P450 2C9 (Homo sapiens, UniProt P11712). Kind of data set: (§8) Inhibition of CYP2C9 in human microsomes at 10 uM using diclofenac as substrate preincubated for 5 mins followed by NADPH addition measured 20 mins relative to control. In kind it is ADME. The following applies: microsomes, 20 min, 10 µM. The method in brief: as §4
For data set [10], the target named is T5, Cytochrome P450 2C9. In words: (§9) […] of CYP2C9 in human microsomes at 10 uM using diclofenac as substrate preincubated for 5 mins followed by NADPH addition measured 20 mins relative to control. In kind it is ADME. Particulars: microsomes, 20 min, 10 µM.
Data set [11] has as its target T6, CYP1A2 (Homo sapiens, UniProt P05177).
T6 sequence (P05177 whole entry): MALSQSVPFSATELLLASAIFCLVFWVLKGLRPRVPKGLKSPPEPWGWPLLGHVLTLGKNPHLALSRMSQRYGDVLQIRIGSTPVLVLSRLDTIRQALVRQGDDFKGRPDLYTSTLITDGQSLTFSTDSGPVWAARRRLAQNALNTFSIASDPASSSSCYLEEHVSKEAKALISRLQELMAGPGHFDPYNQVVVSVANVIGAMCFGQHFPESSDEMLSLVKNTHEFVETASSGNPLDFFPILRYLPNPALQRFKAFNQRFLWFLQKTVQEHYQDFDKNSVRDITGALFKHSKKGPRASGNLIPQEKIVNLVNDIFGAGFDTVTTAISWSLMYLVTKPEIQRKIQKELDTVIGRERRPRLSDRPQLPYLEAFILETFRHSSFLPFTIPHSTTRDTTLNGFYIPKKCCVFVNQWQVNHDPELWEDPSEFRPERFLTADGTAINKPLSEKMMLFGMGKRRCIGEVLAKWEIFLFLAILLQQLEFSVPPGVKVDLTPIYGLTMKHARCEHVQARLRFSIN
In words: Inhibition of CYP1A2 in human microsomes at 10 uM using phenacetin as substrate preincubated for 5 mins followed by NADPH addition measured 20 mins relative to control. In kind it is ADME. The following applies: probe phenacetin, read-out: TDI. The procedure, abridged: as §4

Data set [12] deals with T6, CYP1A2. Kind of data set: Time-dependent inhibition of CYP1A2 in human microsomes at 10 uM using phenacetin as substrate preincubated for 5 mins followed by NADPH addition measured 20 mins relative to control. The following applies: human microsomes, probe phenacetin, read-out: TDI. In kind it is ADME.
In data set [13] the target is T7, Cytochrome P450 2C19 (Homo sapiens, UniProt P33261). In words: (§10) Inhibition of CYP2C19 in human microsomes at 10 uM using mephenytoin as substrate preincubated for 5 mins followed by NADPH addition measured 20 mins relative to control. In kind it is ADME. Particulars: microsomes, 20 min, 10 µM. The procedure, abridged: as §4
T7 sequence (P33261 whole entry): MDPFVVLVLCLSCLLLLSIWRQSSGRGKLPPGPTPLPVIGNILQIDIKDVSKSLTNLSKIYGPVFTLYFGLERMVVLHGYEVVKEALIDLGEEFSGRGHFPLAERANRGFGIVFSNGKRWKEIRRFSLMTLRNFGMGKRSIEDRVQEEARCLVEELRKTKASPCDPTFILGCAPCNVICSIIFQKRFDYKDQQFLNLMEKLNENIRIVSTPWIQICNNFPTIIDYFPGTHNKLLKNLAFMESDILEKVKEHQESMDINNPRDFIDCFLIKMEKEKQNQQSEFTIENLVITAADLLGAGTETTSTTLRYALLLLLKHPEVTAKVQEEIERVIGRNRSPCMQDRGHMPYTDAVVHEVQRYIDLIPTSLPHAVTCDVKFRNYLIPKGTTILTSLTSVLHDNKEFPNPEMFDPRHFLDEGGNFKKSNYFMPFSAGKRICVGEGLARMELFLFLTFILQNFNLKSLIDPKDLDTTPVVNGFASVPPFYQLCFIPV
Data set [14] addresses T8, CYP2C19 (Homo sapiens, UniProt P33261). Kind of data set: (§11) […] of CYP2C19 in human microsomes at 10 uM using mephenytoin as substrate preincubated for 5 mins followed by NADPH addition measured 20 mins relative to control. In kind it is ADME. Particulars: human microsomes, probe mephenytoin, read-out: TDI.
The target of another data set is PDE2A1 (Homo sapiens, UniProt O00408). In words: Inhibition of recombinant human N-terminal FLAG-tagged PDE2A1 (2 to 941 residues) expressed in baculovirus infected Sf9 cells at 1 uM using fluorescein-labeled cAMP as substrate preincubated for 15 mins followed by substrate addition measured after 30 mins by IMAP fluorescence polarization assay relative to control. The following applies: probe fluorescein-labeled cAMP. The method in brief:
as §1

For data set [15], the system named is Rattus norvegicus. In words: Antipsychotic activity in Sprague-Dawley rat assessed as inhibition of PCP-induced hyperlocomotion at 10 mg/kg, po pretreated for 30 mins followed by PCP addition measured after 5 mins for 1.5 hrs by open field test. In kind it is functional, organism-based. The procedure, abridged: (§12)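 Male SD rats (200-250 g), acclimated at least 1 week. Drug was given p.o. in sterile saline with 0.5% Tween 80 and 0.2% CMC-sodium, 30 min before PCP 5 mg/kg i.p. Rats were placed in a 40×40×45 cm open-field arena 5 min after PCP and video-tracked for 90 min. Read-out was total distance travelled, reported as mean ± SEM.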

For data set [16], the system named is Rattus norvegicus. Kind of data set: Antipsychotic activity in Sprague-Dawley rat assessed as inhibition of PCP-induced hyperlocomotion at 50 mg/kg, po pretreated for 30 mins followed by PCP addition measured after 5 mins for 1.5 hrs by open field test. In kind it is functional, organism-based. The procedure, abridged: as §12
Data set [17] concerns Rattus norvegicus. In words: Antipsychotic activity in Sprague-Dawley rat assessed as inhibition of PCP-induced prepulse inhibition deficit at 10 mg/kg, po pretreated for 30 mins followed by PCP addition measured after 5 mins to 10 mins. In kind it is functional, organism-based. The procedure, abridged: (§13)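 Male SD rats (200-250 g) were dosed p.o. in saline with 0.5% Tween 80 and 0.2% CMC-sodium, 30 min before PCP 5 mg/kg i.p. Acoustic startle PPI was tested in startle chambers 5-10 min after PCP. Startle magnitude was the mean of pulse-alone trials. n = 11-16 per group; mean ± SEM; ANOVA with post hoc tests.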

For data set [18], the system named is Rattus norvegicus. Kind of data set: Antipsychotic activity in Sprague-Dawley rat assessed as inhibition of PCP-induced prepulse inhibition deficit at 50 mg/kg, po pretreated for 30 mins followed by PCP addition measured after 5 mins to 10 mins. In kind it is functional, organism-based. The procedure, abridged: as §13
For data set [19], the target named is T9, Cytochrome P450 3A4 (Homo sapiens, UniProt P08684). The description is as §3. In kind it is ADME. The following applies: microsomes, 20 min, 10 µM. The procedure, abridged:
as §4

Data set [20] addresses T9, Cytochrome P450 3A4. The description is as §5. In kind it is ADME. The following applies: microsomes, 20 min, 10 µM.
For data set [21], the target named is T4, CYP2D6. The description is as §6. In kind it is ADME. Particulars: human microsomes, probe dextromethorphan, read-out: TDI. The method in brief:
as §4

Data set [22] has as its target T3, Cytochrome P450 2D6. The description is as §7. In kind it is ADME. The following applies: microsomes, 20 min, 10 µM.
The target in data set [23] is T10, CYP2C9 (Homo sapiens, UniProt P11712). The description is as §8. In kind it is ADME. Particulars: human microsomes, probe diclofenac, read-out: TDI. The method in brief: as §4
T10 sequence (P11712 whole entry): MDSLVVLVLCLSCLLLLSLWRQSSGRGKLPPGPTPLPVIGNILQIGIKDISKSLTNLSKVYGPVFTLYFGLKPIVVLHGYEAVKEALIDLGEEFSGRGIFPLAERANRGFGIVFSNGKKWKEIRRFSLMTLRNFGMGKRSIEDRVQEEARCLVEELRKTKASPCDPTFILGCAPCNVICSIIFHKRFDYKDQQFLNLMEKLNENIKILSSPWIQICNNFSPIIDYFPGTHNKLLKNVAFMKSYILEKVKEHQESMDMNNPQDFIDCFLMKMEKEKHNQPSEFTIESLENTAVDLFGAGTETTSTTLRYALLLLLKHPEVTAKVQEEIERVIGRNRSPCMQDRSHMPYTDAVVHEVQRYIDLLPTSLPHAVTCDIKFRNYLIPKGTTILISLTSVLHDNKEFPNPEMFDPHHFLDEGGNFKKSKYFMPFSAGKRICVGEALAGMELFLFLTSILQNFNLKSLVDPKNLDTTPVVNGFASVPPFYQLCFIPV
For data set [24], the target named is T8, CYP2C19. The data set is described as §10. Particulars: human microsomes, probe mephenytoin, read-out: TDI. In kind it is ADME. The procedure, abridged:
as §4

Data set [25] has as its target T7, Cytochrome P450 2C19. Described as §11. In kind it is ADME. The following applies: microsomes, 20 min, 10 µM.
For data set [26], the target named is T10, CYP2C9. Described as §9. In kind it is ADME. The following applies: human microsomes, probe diclofenac, read-out: TDI.

Active and inactive are the calls of the source.

T8 sequence (P33261 whole entry, the tested form may be a part): as the sequence (P33261 whole entry) above
T5 sequence (P11712 whole entry): as the sequence (P11712 whole entry) above
T9 sequence (P08684 whole entry): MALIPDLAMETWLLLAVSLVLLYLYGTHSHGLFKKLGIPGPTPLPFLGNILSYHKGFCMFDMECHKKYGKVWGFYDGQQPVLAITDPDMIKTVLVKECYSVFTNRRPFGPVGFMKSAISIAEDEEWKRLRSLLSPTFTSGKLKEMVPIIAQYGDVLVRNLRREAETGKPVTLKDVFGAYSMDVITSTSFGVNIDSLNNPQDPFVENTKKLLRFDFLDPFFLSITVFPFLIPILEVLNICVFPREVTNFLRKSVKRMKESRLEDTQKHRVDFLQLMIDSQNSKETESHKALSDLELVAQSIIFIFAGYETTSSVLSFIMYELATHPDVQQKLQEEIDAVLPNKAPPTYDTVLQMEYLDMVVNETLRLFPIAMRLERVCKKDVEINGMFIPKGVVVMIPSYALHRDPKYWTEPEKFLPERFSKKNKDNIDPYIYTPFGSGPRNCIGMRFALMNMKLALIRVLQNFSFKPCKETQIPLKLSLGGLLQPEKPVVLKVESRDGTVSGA
T2 sequence (P08684 whole entry): as above
T1 sequence (Q9Y233 whole entry, the tested form may be a part): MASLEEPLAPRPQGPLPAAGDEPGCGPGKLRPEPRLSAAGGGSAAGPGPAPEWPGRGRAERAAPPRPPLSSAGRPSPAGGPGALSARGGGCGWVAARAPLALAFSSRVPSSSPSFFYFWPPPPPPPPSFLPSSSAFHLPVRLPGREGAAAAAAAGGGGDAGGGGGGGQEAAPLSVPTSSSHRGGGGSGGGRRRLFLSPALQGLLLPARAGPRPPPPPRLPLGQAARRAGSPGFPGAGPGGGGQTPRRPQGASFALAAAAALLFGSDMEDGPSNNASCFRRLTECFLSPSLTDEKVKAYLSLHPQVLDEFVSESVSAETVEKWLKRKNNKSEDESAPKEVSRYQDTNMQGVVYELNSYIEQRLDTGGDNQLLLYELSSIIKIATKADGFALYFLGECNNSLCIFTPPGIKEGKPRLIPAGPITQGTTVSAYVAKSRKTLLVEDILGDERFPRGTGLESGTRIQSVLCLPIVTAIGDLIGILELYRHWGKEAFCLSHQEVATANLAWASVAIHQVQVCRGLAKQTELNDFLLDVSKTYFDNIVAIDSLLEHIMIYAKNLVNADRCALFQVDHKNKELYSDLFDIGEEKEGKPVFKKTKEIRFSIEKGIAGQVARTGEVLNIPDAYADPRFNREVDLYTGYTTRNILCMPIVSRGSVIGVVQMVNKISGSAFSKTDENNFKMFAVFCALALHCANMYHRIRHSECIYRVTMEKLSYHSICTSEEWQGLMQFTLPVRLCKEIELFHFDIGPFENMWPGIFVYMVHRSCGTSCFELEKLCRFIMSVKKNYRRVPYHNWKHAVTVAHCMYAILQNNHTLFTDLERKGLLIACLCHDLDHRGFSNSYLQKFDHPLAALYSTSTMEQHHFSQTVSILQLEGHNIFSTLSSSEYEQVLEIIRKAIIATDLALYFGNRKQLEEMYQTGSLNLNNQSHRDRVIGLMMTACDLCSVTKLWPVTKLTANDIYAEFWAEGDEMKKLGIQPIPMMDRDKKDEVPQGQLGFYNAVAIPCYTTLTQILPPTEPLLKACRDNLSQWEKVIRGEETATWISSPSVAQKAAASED
Sequence of PDE2A1 (O00408 whole entry, the tested form may be a part): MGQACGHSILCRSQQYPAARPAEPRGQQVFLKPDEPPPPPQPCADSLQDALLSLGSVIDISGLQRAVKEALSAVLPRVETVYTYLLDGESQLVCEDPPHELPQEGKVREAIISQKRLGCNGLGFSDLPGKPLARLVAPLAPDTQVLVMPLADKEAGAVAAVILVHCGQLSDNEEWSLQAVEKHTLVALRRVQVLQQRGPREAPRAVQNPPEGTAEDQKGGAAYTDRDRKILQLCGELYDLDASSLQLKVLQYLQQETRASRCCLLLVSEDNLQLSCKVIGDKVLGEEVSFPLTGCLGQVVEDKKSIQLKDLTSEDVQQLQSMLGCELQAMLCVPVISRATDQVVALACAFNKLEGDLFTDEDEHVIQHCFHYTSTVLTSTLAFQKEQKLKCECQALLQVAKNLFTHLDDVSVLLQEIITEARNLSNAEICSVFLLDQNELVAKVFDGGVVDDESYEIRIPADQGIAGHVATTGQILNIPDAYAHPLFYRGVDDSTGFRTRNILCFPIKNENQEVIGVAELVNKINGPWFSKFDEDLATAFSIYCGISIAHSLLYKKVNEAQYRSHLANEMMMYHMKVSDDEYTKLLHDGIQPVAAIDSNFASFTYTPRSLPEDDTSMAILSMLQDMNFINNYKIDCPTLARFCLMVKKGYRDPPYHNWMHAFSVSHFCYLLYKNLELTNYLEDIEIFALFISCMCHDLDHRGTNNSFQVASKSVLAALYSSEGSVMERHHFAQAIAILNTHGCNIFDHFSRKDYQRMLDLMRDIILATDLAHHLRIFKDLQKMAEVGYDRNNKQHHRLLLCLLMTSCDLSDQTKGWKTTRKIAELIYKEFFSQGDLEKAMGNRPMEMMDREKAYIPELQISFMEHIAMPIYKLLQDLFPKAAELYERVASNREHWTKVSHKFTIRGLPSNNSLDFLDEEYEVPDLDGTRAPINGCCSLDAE

Regarding `Cc1nc2c(N3CCOCC3)ncnc2n1Cc1ccc(-c2cncnc2)cc1`, the inhibition in data set [1] was found to be 97%. In [2], the IC50 amounted to 76 nM. The half-life at 1 µM turned out to be 49.5 min in [3] and 69.3 min in data set [4]. Besides, the inhibition at 20 min, 10 µM came to 22% at CYP3A4 [5]; 20% on CYP3A4 [6]; 30% on CYP2D6 [8]; 12% at CYP1A2 [11]; 10% at CYP1A2 [12]; 90% on CYP2C19 [14]. The TDI entry on Cytochrome P450 2D6 [7], at Cytochrome P450 2C9 [9], on Cytochrome P450 2C9 [10] and at Cytochrome P450 2C19 [13] was “Not Active” in each case. Also, the inhibition at 0.5 h, 1 µM on PDE2A1 came to 4%. In addition, the inhibition result with Rattus norvegicus [15] and in the data set with Rattus norvegicus [17] was “Active” each time. Further, the inhibition result in the data set with Rattus norvegicus [16] and in the data set on Rattus norvegicus [18] was “inactive” throughout.
`Cc1ccc(-c2ccc(Cn3cnc4c(N5CCOCC5)ncnc43)cc2)cc1`: the inhibition in data set [1] came out at 97%. In [2], the IC50 is 75 nM. The half-life at 1 µM in [3] was 22.4 min; in data set [4] it was 49.5 min. Further, the TDI result on Cytochrome P450 3A4 [19], at Cytochrome P450 3A4 [20], at Cytochrome P450 2D6 [22], at Cytochrome P450 2C9 [10] and at Cytochrome P450 2C19 [25] was “Not Active” throughout. Also, the inhibition at 20 min, 10 µM was found to be 6% at CYP2D6 [21]; 30% on CYP2C9 [23]; 12% at CYP1A2 [11]; 20% at CYP1A2 [12]; 44% at CYP2C19 [24].
In the case of `Cc1cc(-c2ccc(Cn3c(C)nc4c(N5CCOCC5)ncnc43)cc2)ccn1`, the inhibition in data set [1] turned out to be 98%. In data set [2], the IC50 amounted to 56 nM. Moreover, the half-life at 1 µM in [3] worked out at 18.2 min; in [4] it was 23.9 min. The inhibition at 20 min, 10 µM came to 12% on CYP3A4 [5]; 6% at CYP2D6 [21]; 60% at CYP2D6 [8]; 18% on CYP2C9 [23]; 10% on CYP2C9 [26]; 34% on CYP1A2 [11]. Also, the inhibition at 20 min, 10 µM on CYP1A2 [12] worked out at 30%; at CYP2C19 [24], 21%; at CYP2C19 [14], 70%. For the same compound, the TDI entry on Cytochrome P450 3A4 [20] is reported as “Not Active”.
